Source: ChEMBL document CHEMBL4138235, “Discovery of aliphatic-chain hydroxamates containing indole derivatives with potent class I histone deacetylase inhibitory activities” (Eur J Med Chem, 2018)

How the values were obtained:
[1] = Inhibition of class 1 HDAC in human HeLa nuclear extracts using Boc-Lys(Ac)-AMC as substrate preincubated for 5 mins followed by substrate addition measured after 30 mins by fluorescence assay
[2] = test system: PC-3; assay: Cytotoxicity against human PC3 cells assessed as growth inhibition after 48 hrs by SRB assay; format: functional, cell-based; conditions: PC-3, 48 h
[3] = test system: A549; assay: Cytotoxicity against human A549 cells assessed as growth inhibition after 48 hrs by SRB assay; format: functional, cell-based; conditions: A549, 48 h
[4] = biological target: Histone deacetylase 1 (Homo sapiens, UniProt Q13547); assay: Inhibition of C-terminal FLAG/His-tagged full length recombinant human HDAC1 expressed in baculovirus infected Sf9 insect cells using KI 177 as substrate preincubated for 5 mins followed by substrate addition measured after 30 mins by fluorescence assay
[5] = biological target: T1, Histone deacetylase 2 (Homo sapiens, UniProt Q92769); assay: biochemical; format: cell-based, Sf9
[6] = biological target: Histone deacetylase 3/Nuclear receptor corepressor 2 (HDAC3/NCoR2) (Homo sapiens, UniProt O15379); assay: Inhibition of C-terminal His-tagged/N-terminal GST-tagged full length recombinant human HDAC3/NcoR2 expressed in baculovirus infected Sf9 insect cells using KI 177 as substrate preincubated for 5 mins followed by substrate addition measured after 30 mins by fluorescence assay
[7] = biological target: T2, Histone deacetylase 8 (Homo sapiens, UniProt Q9BY41); assay: Inhibition of C-terminal His-tagged recombinant human HDAC8 (1 to 377 residues) expressed in baculovirus infected Sf9 insect cells using Boc-Lys(TFA)-AMC as substrate preincubated for 5 mins followed by substrate addition measured after 30 mins by fluorescence assay
T2 sequence (Q9BY41 whole entry): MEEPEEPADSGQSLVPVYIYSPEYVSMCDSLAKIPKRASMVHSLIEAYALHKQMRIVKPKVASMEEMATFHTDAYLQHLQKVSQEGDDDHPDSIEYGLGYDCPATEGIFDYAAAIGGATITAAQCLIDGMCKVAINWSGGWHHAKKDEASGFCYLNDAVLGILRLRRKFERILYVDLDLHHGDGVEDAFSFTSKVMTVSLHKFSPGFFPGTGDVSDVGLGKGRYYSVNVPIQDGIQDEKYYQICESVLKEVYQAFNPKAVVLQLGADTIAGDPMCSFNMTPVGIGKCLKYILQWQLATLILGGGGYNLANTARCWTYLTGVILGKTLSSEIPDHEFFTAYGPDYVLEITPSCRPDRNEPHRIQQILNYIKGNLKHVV

[8] = biological target: Histone deacetylase 4 (Homo sapiens, UniProt P56524); assay: Inhibition of N-terminal GST/C-terminal His-tagged recombinant human HDAC4 (648 to 1057 residues) expressed in baculovirus infected Sf9 insect cells using Boc-Lys(TFA)-AMC as substrate preincubated for 5 mins followed by substrate addition measured after 30 mins by fluorescence assay
[9] = biological target: Histone deacetylase 5 (Homo sapiens, UniProt Q9UQL6); assay: Inhibition of full length recombinant human HDAC5 preincubated for 5 mins followed by substrate addition measured after 30 mins by fluorescence assay
[10] = biological target: T3, Histone deacetylase 7 (Homo sapiens, UniProt Q8WUI4); assay: Inhibition of N-terminal GST-tagged human HDAC7 expressed in baculovirus infected Sf9 insect cells preincubated for 5 mins followed by substrate addition measured after 30 mins by fluorescence assay
T3 sequence (Q8WUI4 whole entry): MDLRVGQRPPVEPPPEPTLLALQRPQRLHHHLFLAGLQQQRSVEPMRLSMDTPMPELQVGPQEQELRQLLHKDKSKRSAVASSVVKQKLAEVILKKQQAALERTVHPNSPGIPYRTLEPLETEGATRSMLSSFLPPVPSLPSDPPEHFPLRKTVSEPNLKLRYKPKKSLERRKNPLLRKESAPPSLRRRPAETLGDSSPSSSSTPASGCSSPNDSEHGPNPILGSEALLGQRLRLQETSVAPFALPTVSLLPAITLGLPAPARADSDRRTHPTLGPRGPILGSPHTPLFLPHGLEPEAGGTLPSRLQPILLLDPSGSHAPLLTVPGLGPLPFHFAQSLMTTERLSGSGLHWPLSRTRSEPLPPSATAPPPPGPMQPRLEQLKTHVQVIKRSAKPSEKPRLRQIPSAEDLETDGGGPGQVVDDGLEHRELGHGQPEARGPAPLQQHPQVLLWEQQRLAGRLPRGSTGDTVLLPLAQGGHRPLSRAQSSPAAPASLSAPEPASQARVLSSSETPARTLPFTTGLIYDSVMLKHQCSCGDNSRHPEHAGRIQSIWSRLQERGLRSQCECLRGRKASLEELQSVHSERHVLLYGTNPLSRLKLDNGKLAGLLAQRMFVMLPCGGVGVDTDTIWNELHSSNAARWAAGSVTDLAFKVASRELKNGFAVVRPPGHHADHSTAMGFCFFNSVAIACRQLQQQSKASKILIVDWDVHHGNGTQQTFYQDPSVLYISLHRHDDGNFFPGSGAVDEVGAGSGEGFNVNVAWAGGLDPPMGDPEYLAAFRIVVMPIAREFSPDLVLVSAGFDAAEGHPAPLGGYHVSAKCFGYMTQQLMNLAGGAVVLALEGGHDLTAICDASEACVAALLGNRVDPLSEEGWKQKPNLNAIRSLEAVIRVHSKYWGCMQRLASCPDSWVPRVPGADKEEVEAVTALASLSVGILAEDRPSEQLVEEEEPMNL

[11] = biological target: Histone deacetylase 9 (Homo sapiens, UniProt Q9UKV0); assay: Inhibition of C-terminal His-tagged recombinant human HDAC9 expressed in baculovirus infected Sf9 insect cells preincubated for 5 mins followed by substrate addition measured after 30 mins by fluorescence assay
[12] = biological target: T4, Protein deacetylase HDAC6 (Homo sapiens, UniProt Q9UBN7); assay: Inhibition of N-terminal GST-tagged human HDAC6 using Boc-Lys(Ac)-AMC as substrate preincubated for 5 mins followed by substrate addition measured after 30 mins by fluorescence assay
T4 sequence (Q9UBN7 whole entry): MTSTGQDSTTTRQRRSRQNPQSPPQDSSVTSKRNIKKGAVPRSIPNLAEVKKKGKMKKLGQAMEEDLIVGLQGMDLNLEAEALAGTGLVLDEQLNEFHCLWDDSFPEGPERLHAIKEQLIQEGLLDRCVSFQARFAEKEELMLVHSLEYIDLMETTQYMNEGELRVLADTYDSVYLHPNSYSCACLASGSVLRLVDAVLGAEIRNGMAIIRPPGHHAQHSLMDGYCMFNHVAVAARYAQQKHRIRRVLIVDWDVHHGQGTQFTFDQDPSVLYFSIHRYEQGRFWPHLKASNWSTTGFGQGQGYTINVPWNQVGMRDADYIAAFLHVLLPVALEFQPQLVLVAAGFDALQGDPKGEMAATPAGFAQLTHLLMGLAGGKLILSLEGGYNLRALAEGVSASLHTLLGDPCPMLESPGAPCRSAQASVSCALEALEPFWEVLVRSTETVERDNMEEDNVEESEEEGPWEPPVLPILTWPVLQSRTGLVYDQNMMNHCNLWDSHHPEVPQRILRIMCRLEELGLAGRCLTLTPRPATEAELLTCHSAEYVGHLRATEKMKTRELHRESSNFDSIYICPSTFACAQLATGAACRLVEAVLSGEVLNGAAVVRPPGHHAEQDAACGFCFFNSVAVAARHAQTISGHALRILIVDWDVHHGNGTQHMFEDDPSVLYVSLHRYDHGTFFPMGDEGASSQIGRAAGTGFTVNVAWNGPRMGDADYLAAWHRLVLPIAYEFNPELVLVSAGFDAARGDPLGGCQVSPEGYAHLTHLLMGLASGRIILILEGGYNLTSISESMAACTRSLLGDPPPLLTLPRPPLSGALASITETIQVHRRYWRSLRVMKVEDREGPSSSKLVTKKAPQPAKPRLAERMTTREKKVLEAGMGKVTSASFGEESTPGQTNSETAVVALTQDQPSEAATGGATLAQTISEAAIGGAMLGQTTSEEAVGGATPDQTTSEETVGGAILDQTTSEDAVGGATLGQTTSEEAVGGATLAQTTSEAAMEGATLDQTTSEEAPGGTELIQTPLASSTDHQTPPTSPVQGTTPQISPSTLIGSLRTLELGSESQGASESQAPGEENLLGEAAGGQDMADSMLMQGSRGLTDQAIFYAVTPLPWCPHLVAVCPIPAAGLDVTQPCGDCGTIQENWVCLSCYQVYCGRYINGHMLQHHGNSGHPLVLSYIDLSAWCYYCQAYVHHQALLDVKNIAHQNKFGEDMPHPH

[13] = species: Homo sapiens; assay: Potency index, ratio of SAHA IC50 to test compound IC50 for class 1 HDAC in human HeLa nuclear extracts
Outline: (§1)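 Fluorogenic deacetylase assay in 15 mM Tris-HCl pH 8.1, 0.25 mM EDTA, 250 mM NaCl, 10% glycerol. Enzyme and compound preincubated 5 min at 30 °C. Substrates: Boc-Lys(Ac)-AMC for HeLa extract, Boc-Lys(TFA)-AMC for HDAC8, KI 177 for HDAC1/2. Reaction ran 30 min at 30 °C, then trypsin with SAHA developed it 20 min; read at ex 355/em 460 nm. 0.1% DMSO set as 100% and 2 µM SAHA as 0%; run in triplicate; IC50 ratios relative to SAHA.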

[14] = biological target: T1, Histone deacetylase 2; assay: Potency index, ratio of SAHA IC50 to test compound IC50 for full length recombinant human HDAC2 expressed in baculovirus infected Sf9 insect cells; outline: as §1

T1 sequence (Q92769 whole entry): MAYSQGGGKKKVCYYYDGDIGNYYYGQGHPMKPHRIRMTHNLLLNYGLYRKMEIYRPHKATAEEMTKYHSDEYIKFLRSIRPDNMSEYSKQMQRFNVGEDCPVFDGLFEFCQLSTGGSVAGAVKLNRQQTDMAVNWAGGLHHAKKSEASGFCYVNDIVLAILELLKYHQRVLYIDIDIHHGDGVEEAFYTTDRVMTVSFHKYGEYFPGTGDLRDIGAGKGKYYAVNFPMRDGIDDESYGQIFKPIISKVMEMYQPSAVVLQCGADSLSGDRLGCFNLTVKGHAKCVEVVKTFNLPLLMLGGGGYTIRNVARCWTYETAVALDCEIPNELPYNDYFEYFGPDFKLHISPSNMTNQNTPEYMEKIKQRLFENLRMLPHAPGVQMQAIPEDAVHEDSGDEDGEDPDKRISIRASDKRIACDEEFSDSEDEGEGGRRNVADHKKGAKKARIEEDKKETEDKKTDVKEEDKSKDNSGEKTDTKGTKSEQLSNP
Chain of Histone deacetylase 3/Nuclear receptor corepressor 2 (HDAC3/NCoR2) (O15379 whole entry, the tested form may be a part): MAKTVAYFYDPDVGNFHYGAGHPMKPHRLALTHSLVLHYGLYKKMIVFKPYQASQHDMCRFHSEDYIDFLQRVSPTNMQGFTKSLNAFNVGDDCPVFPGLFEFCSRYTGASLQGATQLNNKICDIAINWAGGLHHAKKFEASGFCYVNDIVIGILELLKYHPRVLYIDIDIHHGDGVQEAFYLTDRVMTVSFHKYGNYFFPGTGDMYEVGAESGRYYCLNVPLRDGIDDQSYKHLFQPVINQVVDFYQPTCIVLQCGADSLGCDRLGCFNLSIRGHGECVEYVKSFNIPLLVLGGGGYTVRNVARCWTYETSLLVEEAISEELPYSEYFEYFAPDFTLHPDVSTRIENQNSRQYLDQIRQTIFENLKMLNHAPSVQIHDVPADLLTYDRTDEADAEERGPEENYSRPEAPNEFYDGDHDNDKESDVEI
Chain of Histone deacetylase 3/Nuclear receptor corepressor 2 (HDAC3/NCoR2) (Q9Y618 whole entry, further chain, the tested form may be a part): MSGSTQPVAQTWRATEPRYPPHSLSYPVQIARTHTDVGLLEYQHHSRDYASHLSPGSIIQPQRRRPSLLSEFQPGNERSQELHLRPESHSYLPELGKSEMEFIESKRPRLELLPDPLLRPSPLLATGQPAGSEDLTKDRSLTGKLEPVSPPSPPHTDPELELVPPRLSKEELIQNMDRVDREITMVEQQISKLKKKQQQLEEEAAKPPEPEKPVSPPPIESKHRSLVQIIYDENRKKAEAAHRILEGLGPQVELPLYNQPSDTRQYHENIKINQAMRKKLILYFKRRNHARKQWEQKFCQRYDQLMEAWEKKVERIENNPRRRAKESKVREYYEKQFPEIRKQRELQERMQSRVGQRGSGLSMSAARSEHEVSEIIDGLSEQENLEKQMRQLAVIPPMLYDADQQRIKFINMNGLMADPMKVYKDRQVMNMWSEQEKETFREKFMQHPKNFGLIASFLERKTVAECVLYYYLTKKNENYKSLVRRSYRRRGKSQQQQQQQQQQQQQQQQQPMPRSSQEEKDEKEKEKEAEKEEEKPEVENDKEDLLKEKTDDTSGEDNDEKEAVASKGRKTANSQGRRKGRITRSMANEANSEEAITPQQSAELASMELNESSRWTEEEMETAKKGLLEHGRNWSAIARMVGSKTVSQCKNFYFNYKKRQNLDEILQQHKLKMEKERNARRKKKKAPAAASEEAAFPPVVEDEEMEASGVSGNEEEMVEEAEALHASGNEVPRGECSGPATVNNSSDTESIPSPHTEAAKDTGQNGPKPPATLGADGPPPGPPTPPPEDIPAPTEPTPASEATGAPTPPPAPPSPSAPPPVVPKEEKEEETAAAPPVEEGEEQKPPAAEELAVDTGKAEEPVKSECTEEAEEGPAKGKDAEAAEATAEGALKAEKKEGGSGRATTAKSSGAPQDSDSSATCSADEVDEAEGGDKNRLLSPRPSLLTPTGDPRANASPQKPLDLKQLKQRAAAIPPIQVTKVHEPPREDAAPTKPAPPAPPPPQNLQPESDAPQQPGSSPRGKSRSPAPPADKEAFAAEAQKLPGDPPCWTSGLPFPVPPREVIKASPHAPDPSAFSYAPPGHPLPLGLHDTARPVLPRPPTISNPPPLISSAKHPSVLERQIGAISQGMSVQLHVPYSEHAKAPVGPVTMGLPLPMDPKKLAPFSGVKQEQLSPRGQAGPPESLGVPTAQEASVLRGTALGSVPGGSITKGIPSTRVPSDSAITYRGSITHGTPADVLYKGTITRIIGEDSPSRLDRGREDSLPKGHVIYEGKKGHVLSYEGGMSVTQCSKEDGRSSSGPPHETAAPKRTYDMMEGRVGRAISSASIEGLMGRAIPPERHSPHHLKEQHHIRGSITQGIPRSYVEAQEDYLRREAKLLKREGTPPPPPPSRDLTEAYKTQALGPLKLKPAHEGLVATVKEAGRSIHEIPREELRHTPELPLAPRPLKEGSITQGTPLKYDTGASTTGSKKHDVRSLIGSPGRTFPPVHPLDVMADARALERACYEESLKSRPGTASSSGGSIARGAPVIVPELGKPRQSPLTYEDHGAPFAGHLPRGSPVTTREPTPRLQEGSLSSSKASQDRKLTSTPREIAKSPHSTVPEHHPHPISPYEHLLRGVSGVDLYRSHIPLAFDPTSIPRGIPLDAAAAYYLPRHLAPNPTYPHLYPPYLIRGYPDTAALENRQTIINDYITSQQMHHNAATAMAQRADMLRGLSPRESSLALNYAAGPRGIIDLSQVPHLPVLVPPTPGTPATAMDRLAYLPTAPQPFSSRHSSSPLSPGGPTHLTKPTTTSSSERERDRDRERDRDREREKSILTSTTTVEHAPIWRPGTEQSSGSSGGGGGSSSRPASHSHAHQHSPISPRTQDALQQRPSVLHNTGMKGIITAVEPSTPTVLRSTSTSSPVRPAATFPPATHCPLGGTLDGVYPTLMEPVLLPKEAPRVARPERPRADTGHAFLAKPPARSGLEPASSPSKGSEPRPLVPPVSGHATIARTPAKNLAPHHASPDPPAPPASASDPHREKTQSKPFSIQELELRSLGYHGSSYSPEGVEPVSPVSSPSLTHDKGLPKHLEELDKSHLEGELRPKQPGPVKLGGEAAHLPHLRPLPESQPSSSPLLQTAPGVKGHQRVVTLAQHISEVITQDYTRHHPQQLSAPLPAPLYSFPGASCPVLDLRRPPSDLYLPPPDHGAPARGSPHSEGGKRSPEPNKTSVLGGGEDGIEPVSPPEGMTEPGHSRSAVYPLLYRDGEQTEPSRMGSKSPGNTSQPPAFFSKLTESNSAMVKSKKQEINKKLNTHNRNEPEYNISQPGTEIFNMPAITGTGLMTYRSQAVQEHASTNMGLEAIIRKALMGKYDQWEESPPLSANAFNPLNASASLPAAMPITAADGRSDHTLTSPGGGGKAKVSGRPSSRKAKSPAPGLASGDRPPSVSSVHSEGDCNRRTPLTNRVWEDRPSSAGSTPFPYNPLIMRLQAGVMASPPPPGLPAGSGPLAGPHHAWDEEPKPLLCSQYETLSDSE
Chain of Histone deacetylase 9 (Q9UKV0 whole entry): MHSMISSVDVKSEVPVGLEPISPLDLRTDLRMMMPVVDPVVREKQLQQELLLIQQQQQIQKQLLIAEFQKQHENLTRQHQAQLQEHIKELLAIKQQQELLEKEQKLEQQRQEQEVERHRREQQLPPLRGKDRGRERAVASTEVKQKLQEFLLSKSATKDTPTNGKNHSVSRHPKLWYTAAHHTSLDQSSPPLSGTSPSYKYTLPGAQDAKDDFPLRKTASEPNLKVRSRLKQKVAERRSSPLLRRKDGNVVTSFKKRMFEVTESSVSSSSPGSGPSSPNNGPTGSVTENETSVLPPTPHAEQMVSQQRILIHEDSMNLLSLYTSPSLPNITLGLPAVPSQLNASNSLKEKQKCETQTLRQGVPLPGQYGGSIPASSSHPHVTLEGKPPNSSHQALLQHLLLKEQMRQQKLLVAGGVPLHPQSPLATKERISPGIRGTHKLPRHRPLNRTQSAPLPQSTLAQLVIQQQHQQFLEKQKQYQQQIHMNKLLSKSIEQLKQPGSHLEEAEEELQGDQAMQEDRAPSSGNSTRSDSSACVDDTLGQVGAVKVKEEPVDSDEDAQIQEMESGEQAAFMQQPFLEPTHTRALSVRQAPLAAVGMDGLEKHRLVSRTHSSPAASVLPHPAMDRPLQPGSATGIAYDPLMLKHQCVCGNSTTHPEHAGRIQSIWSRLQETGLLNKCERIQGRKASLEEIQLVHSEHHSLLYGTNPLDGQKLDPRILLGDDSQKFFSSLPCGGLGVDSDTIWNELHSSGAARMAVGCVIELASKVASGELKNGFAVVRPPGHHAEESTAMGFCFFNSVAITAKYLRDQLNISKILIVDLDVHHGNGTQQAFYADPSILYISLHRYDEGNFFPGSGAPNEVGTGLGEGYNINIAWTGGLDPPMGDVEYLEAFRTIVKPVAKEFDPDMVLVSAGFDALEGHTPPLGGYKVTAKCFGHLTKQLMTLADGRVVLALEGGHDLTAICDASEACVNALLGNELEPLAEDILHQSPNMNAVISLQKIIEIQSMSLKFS
Chain of Histone deacetylase 1 (Q13547 whole entry): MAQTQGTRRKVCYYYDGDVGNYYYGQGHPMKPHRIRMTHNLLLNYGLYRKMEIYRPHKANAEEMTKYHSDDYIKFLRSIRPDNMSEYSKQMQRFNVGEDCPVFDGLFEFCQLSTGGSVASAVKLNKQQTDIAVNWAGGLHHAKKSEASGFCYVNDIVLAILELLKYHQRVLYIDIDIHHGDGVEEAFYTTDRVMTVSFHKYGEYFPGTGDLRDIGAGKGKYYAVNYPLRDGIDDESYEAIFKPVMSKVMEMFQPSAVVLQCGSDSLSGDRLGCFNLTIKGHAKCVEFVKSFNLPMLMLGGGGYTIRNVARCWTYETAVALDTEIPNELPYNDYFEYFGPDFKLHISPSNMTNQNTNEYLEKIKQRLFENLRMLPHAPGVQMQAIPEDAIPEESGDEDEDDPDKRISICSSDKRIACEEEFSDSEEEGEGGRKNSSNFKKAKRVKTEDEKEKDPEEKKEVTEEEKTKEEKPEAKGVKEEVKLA

IC50 [1] [µM]	Compound	IC50 [2] [µM]	IC50 [3] [µM]	further results
0.0135	COc1cccc2ccn(CCOc3cccc(NC(=O)CCCCCCC(=O)NO)c3)c12	1.4	1.9	
0.111	COc1cc2ccn(CCCCOc3ccccc3NC(=O)CCCCCCC(=O)NO)c2c(OC)c1OC	2.4	4.8	
0.0413	O=C(CCCCCCC(=O)Nc1cccc(OCCn2ccc3cc(Br)ccc32)c1)NO			
0.139	COc1cc2ccn(CCCOc3ccc(NC(=O)CCCCCCC(=O)NO)cc3)c2c(OC)c1OC	6.9	5.9	
0.111	COc1cc2ccn(CCCOc3ccccc3NC(=O)CCCCCCC(=O)NO)c2c(OC)c1OC	3.9	5	
0.04	COc1ccc2c(ccn2CCOc2cccc(NC(=O)CCCCCCCC(=O)NO)c2)c1			
0.0115	COc1cc2ccn(CCOc3cccc(NC(=O)CCCCCCC(=O)NO)c3)c2c(OC)c1OC	1.3	2.4	IC50 [4]: 0.0111 µM; IC50 [5]: 0.111 µM; IC50 [6]: 0.0725 µM; IC50 [7]: 0.421 µM; IC50 [8]: > 10 µM; IC50 [9]: > 10 µM; IC50 [10]: > 10 µM; IC50 [11]: > 10 µM; IC50 [12]: 0.0096 µM; Ratio IC50 [14]: 2; Ratio IC50 [13]: 2 to 5
0.0464	COc1cc2ccn(CCCCOc3ccc(NC(=O)CCCCCCC(=O)NO)cc3)c2c(OC)c1OC	7.7	9.7	
0.298	COc1ccc2c(ccn2CCOc2cccc(NC(=O)CCCCCCCCC(=O)NO)c2)c1			

The remaining lines, values behind:

Compound	IC50 [1] [µM]	IC50 [2] [µM]	IC50 [3] [µM]	further results
COc1cc2ccn(CCCCOc3cccc(NC(=O)CCCCCCC(=O)NO)c3)c2c(OC)c1OC	0.0178	2.1	2.4	IC50 [4]: 0.0293 µM; IC50 [5]: 1 µM; IC50 [6]: 0.108 µM; IC50 [7]: 0.752 µM; IC50 [8]: > 10 µM; IC50 [9]: > 10 µM; IC50 [10]: > 10 µM; IC50 [11]: > 10 µM; IC50 [12]: 0.0085 µM; Ratio IC50 [13]: 2 to 5
COc1cc2ccn(CCCOc3cccc(NC(=O)CCCCCCC(=O)NO)c3)c2c(OC)c1OC	0.0225	2.7	2.7	Ratio IC50 [13]: 2 to 5
O=C(CCCCCCC(=O)Nc1cccc(OCCn2ccc3ccccc32)c1)NO	0.0231			
COc1cc2ccn(CCOc3ccc(NC(=O)CCCCCCC(=O)NO)cc3)c2c(OC)c1OC	0.0572	4.4	4.9	
COc1ccc2c(ccn2CCOc2cccc(NC(=O)CCCCC(=O)NO)c2)c1	0.186			
COc1ccc2ccn(CCOc3cccc(NC(=O)CCCCCCC(=O)NO)c3)c2c1	0.0149	1.8	4.2	
COc1cc2ccn(CCOc3ccccc3NC(=O)CCCCCCC(=O)NO)c2c(OC)c1OC	0.11	5.6	5.9	
